Measured values: ChEMBL document CHEMBL5113551, “Fragment-Based Dynamic Combinatorial Chemistry for Identification of Selective α-Glucosidase Inhibitors” (ACS Med Chem Lett, 2022)

What was measured:
Alpha amylase = target: T1, Alpha amylase (Homo sapiens, UniProt P0DUB6); assay: Inhibition of alpha-amylase (unknown origin)
T1 sequence (P0DUB6 whole entry): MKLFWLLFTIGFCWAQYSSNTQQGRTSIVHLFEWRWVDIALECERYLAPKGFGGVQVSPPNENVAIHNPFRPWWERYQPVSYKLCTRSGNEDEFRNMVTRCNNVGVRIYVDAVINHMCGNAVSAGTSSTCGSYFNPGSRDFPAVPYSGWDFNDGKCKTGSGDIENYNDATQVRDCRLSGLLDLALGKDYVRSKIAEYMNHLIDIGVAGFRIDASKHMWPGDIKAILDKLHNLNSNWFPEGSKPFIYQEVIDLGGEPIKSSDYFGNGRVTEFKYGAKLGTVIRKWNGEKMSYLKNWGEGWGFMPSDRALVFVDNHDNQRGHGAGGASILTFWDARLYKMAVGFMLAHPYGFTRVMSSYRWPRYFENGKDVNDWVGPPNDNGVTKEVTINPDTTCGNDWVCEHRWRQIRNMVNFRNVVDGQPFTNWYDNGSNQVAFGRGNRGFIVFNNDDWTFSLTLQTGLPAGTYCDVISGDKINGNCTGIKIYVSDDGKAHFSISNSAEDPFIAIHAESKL

[1] = Inhibition of alpha glucosidase (unknown origin); design: species or system Homo sapiens
[2] = Cytotoxicity against human HepG2 cells assessed as reduction in cell viability incubated for 24 hrs by CCK8 assay; type: toxicity, cell-based
Homo sapiens [3] = species: Homo sapiens; assay: Non-competitive inhibition of alpha glucosidase (unknown origin) using pNPG as substrate by Dixon plot analysis
Outline: (§1)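 Inhibition kinetics used a slightly modified, previously described method. Reciprocal velocity was plotted against inhibitor concentration at several fixed substrate concentrations (Dixon plot). The competitive constant (Ki) and noncompetitive constant (αKi) were read from this plot.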

[4] = Competitive inhibition of alpha glucosidase (unknown origin) using pNPG as substrate by Dixon plot analysis; design: species or system Homo sapiens; outline: as §1
Homo sapiens [5] = species: Homo sapiens; assay: Mixed type of inhibition of alpha glucosidase (unknown origin) using pNPG as substrate by Lineweaver-Burk plot analysis
Outline: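 Reaction velocity was measured across a range of substrate concentrations at several inhibitor concentrations. The data were plotted as 1/V versus 1/[S] and fitted linearly (Lineweaver–Burk). The quadrant where the lines intersect assigned the inhibition type, and the enzyme Km was derived from the same plot.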

| Structure (SMILES) | IC50 (Alpha amylase) [µM] | IC50 [1] [µM] | alphaKi (Homo sapiens [3]) [µM] | Ki [4] [µM] | Km (Homo sapiens [5]) [µM] | CC50 at 24 h [2] [µM] |
| --- | --- | --- | --- | --- | --- | --- |
| Cc1ccc(S(=O)(=O)Oc2ccc(/C=N/NC(=O)Cc3ccccn3)cc2)cc1 | > 200 | > 200 |  |  |  |  |
| C[C@H]1O[C@H](O[C@H]2[C@H](O)[C@@H](O)[C@@H](O[C@H]3[C@H](O)[C@@H](O)C(O)O[C@@H]3CO)O[C@@H]2CO)[C@H](O)[C@@H](O)[C@@H]1N[C@H]1C=C(CO)[C@@H](O)[C@H](O)[C@H]1O (some centres not stated) [ACARBOSE] |  | 8.06 |  |  |  |  |
| Cc1ccc(S(=O)(=O)Oc2ccc(/C=N/NC(=O)c3nc4ccccc4[nH]3)cc2)cc1 | > 200 | 168 |  |  |  |  |
| Cc1ccc(S(=O)(=O)Oc2ccc(/C=N/NC(=O)c3ccc(O)cc3)cc2)cc1 | > 200 | > 200 |  |  |  |  |
| O=C(N/N=C/c1coc2ccccc2c1=O)c1nc2ccccc2[nH]1 | > 200 | 32.5 |  |  |  | > 200 |

The next lines start with results.

| IC50 (Alpha amylase) [µM] | IC50 [1] [µM] | alphaKi (Homo sapiens [3]) [µM] | Ki [4] [µM] | Km (Homo sapiens [5]) [µM] | Structure (SMILES) | CC50 at 24 h [2] [µM] |
| --- | --- | --- | --- | --- | --- | --- |
| 151.46 | 22.6 |  |  |  | O=C(N/N=C/c1coc2ccc(O)cc2c1=O)c1cc2ccccc2[nH]1 | > 200 |
| > 200 | 2.52 | 2.75 | 1.98 | 930 | Cc1ccc2occ(/C=N/NC(=O)c3cc4ccccc4[nH]3)c(=O)c2c1 | > 200 |
| 128.1 | 6.49 |  |  |  | O=C(N/N=C/c1coc2ccccc2c1=O)c1cc2ccccc2[nH]1 | > 200 |
